Data taken from ChEMBL document CHEMBL1955851, “Fatty acyl amide derivatives of doxorubicin: synthesis and in vitro anticancer activities” (Eur J Med Chem, 2011).
Calls of active or inactive are those of the source. The rule behind the calls is not given here.

How the values were obtained:
MDA-MB-468 [1] = assay: Antiproliferative activity against human MDA-MB-468 cells assessed as growth inhibition at 1 uM after 24 hrs by spectrophotometry; format: functional, cell-based
Procedure, shortened: (§1)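 CellTiter 96 AQueous One (MTS) proliferation assay. Cells grown at 37 °C, 5% CO2, 10% FBS plus 1% penicillin-streptomycin. Medium was RPMI for CCRF-CEM and EMEM for MDA-MB-468, SK-OV-3 and HT-29. Compound at 1 μM in 4% DMSO, triplicate wells, incubated 24-120 h, then 1 h with reagent. A490 read. Survival % = (treated − medium)/(control − medium) × 100.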

CCRF-CEM [2] = assay: Antiproliferative activity against human CCRF-CEM cells assessed as growth inhibition at 1 uM after 24 to 96 hrs by spectrophotometry; format: functional, cell-based; procedure, shortened: as §1
SK-OV-3 [3] = assay: Antiproliferative activity against human SKOV3 cells assessed as growth inhibition at 1 uM after 24 to 96 hrs by spectrophotometry; format: functional, cell-based; procedure, shortened: as §1
HT-29 = assay: Antiproliferative activity against human HT-29 cells assessed as growth inhibition at 1 uM after 120 hrs by spectrophotometry relative to control; format: functional; settings: for inhibition of growth at 1 µM: HT-29, 120 h, read-out: GI; procedure, shortened: as §1
[4] = n-Octanol-water partition coefficient, log P of the compound by shake flask method; format: physicochemical
Procedure, shortened: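 Shake-flask method. 100 µg of derivative partitioned between 300 µL 1-octanol and 300 µL distilled water, shaken 30 min, phases left to separate. Each phase quantified by UV spectroscopy against a standard spectrum. P = octanol/water concentration ratio, reported as Log P. Mean of three runs.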

MDA-MB-468 [5] = assay: Antiproliferative activity against human MDA-MB-468 cells assessed as growth inhibition at 1 uM after 96 hrs by spectrophotometry relative to control; format: functional; settings: MDA-MB-468, 96 h, read-out: GI; procedure, shortened: as §1
SK-OV-3 [6] = assay: Antiproliferative activity against human SKOV3 cells assessed as growth inhibition at 1 uM after 96 hrs by spectrophotometry relative to control; format: functional; settings: SK-OV-3, 96 h, read-out: GI; procedure, shortened: as §1
CCRF-CEM [7] = assay: Antiproliferative activity against human CCRF-CEM cells assessed as growth inhibition at 1 uM after 96 hrs by spectrophotometry relative to control; format: functional; settings: read-out: GI; procedure, shortened: as §1

| Structure (SMILES) | growth inhibition (GI) (MDA-MB-468 [1]) | growth inhibition (GI) (CCRF-CEM [2]) | growth inhibition (GI) (SK-OV-3 [3]) | growth inhibition (GI) (HT-29) | logP [4] | inhibition of growth at 1 µM (MDA-MB-468 [5]) [%] | inhibition of growth at 1 µM (SK-OV-3 [6]) [%] | inhibition of growth at 1 µM (HT-29) [%] | inhibition of growth at 1 µM (CCRF-CEM [7]) [%] |
| --- | --- | --- | --- | --- | --- | --- | --- | --- | --- |
| CCCCCCCCCCCCCCCCCCCC(=O)N[C@H]1C[C@H](O[C@H]2C[C@](O)(C(=O)CO)Cc3c(O)c4c(c(O)c32)C(=O)c2c(OC)cccc2C4=O)O[C@@H](C)[C@H]1O | inactive | inactive | Active | Active | – | – | – | – | – |
| COc1cccc2c1C(=O)c1c(O)c3c(c(O)c1C2=O)C[C@@](O)(C(=O)CO)C[C@@H]3O[C@H]1C[C@H](NC(C)=O)[C@H](O)[C@H](C)O1 | inactive | inactive | Active | Active | 1.18 | – | – | – | – |
| CCCCCCCCCCCCCCCC(=O)N[C@H]1C[C@H](O[C@H]2C[C@](O)(C(=O)CO)Cc3c(O)c4c(c(O)c32)C(=O)c2c(OC)cccc2C4=O)O[C@@H](C)[C@H]1O | inactive | inactive | Active | Active | – | – | – | – | – |
| COc1cccc2c1C(=O)c1c(O)c3c(c(O)c1C2=O)C[C@@](O)(C(=O)CO)C[C@@H]3O[C@H]1C[C@H](N)[C@H](O)[C@H](C)O1 [DOXORUBICIN] | – | – | – | – | 0.6 | – | – | – | – |
| CCCCCCCCCCCC(=O)N[C@H]1C[C@H](O[C@H]2C[C@](O)(C(=O)CO)Cc3c(O)c4c(c(O)c32)C(=O)c2c(OC)cccc2C4=O)O[C@@H](C)[C@H]1O | inactive | inactive | – | – | – | 38 | 58 | 64 | – |
| CCCCCCCC(=O)N[C@H]1C[C@H](O[C@H]2C[C@](O)(C(=O)CO)Cc3c(O)c4c(c(O)c32)C(=O)c2c(OC)cccc2C4=O)O[C@@H](C)[C@H]1O | inactive | inactive | Active | Active | – | – | – | – | – |
| CCCCCCCCCC(=O)N[C@H]1C[C@H](O[C@H]2C[C@](O)(C(=O)CO)Cc3c(O)c4c(c(O)c32)C(=O)c2c(OC)cccc2C4=O)O[C@@H](C)[C@H]1O | inactive | inactive | Active | Active | – | – | – | – | – |
| CCSCCCCCCCCCCCC(=O)N[C@H]1C[C@H](O[C@H]2C[C@](O)(C(=O)CO)Cc3c(O)c4c(c(O)c32)C(=O)c2c(OC)cccc2C4=O)O[C@@H](C)[C@H]1O | inactive | inactive | – | – | – | – | – | – | – |
| CCCCCCCCCCCCCC(=O)N[C@H]1C[C@H](O[C@H]2C[C@](O)(C(=O)CO)Cc3c(O)c4c(c(O)c32)C(=O)c2c(OC)cccc2C4=O)O[C@@H](C)[C@H]1O | inactive | – | – | – | – | 31 | 50 | 41 | 27 |
| CCCCCCCCCCCCCCCCCC(=O)N[C@H]1C[C@H](O[C@H]2C[C@](O)(C(=O)CO)Cc3c(O)c4c(c(O)c32)C(=O)c2c(OC)cccc2C4=O)O[C@@H](C)[C@H]1O | inactive | inactive | Active | Active | – | – | – | – | – |
